Screening data from PubChem.
CHT inh = inhibitors of human choline transporter CHT; 0.86% of 310,000 active; B-score at 10 µM; CHT-expressing cells, membrane potential dye, choline response; stronger effect = lower value; High affinity choline transporter 1 (Homo sapiens), Q9GZV3;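 active = B-score over 3 SD under the library average, and starting fluorescence ratio not unusually high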;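 note: choline stimulus applied at its EC90 after an EC20 pre-addition; B-score computed on integrated fluorescence ratio after choline addition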
TNAP inh hiacc = human TNAP enzyme inhibitors, primary screen, biochemical, luminescent, high phosphate acceptor level, uHTS; Alkaline phosphatase, tissue-nonspecific isozyme (Homo sapiens), P05186; purified TNAP, CDP-star luminescence, 1 M DEA; inhibition, % at 20 µM; 0.03% of 200,000 active; AID 1135, 2008;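 active = over 50% inhibition of tissue-nonspecific alkaline phosphatase at 20 µM in the single-dose screen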
Target sequence (P05186 whole entry, looked up): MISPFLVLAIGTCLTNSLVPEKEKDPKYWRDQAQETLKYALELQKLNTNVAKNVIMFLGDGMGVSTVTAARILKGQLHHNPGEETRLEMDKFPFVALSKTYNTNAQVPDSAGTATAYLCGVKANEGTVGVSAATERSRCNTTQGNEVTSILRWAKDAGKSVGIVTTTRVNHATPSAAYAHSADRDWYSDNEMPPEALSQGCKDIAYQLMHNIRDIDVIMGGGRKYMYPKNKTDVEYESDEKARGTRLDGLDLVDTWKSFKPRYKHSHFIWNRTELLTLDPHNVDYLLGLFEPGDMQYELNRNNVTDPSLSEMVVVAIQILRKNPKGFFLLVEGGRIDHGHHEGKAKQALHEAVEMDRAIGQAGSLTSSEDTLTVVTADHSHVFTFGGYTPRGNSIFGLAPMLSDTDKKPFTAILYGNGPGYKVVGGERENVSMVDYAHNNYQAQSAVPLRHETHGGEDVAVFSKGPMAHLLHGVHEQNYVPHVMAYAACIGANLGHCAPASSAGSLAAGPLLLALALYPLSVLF
ABCB6 inh MLPCN = ABCB6 transporter inhibitors, primary screen, K562-ABCB6 cells, flow cytometry, MLPCN library | ATP-binding cassette sub-family B member 6 (Homo sapiens), Q9NP58 | K562-ABCB6 porphyrin accumulation, 1 h; stronger effect = lower value | fluorescence ratio to DMSO, % at 10 µM | 0.19% of 360,000 active | AID 602162, 2011;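 active = fluorescence ratio to DMSO below 75%, the collection mean minus 3 SD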;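 note: signal is porphyrin accumulated inside mitochondria; lower ratio means ABCB6 inhibition with less porphyrin fluorescence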
CHT allo act = CHT positive allosteric modulators, primary screen, cell-based, membrane potential dye, choline EC20 | High affinity choline transporter 1 (Homo sapiens), Q9GZV3 | CHT-expressing cells; stronger effect = higher value; LV-AA mutant CHT in HEK293 cells | B-score at 10 µM | 0.49% of 310,000 active;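 active = initial fluorescence not abnormally high and integrated response B-score, plate-corrected, over 3 SD above library mean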
TNAP inh noacc = human TNAP enzyme inhibitors, primary screen, biochemical, luminescent, no phosphate acceptor, uHTS; Alkaline phosphatase, tissue-nonspecific isozyme (Homo sapiens), P05186; inhibition, % at 20 µM; AID 1012, 2008; purified TNAP, CDP-star luminescence, 30 min; 0.26% of 200,000 active;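 active = tissue-nonspecific alkaline phosphatase inhibition above about 50% at 20 µM in the single-dose screen, limit read from the data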
TNAP act hiacc = TNAP activators at high phosphate acceptor level, primary screen, biochemical, luminescence, uHTS. 200,000 tested, under 10 active. activation factor at 20 µM. purified TNAP, CDP-star luminescence, 1 M DEA, 30 min; stronger effect = higher value; 0 = EDTA background, 1 = DMSO-only activity. AID 1136, 2008;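 active = activation factor at least 2 at 20 µM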
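Measured by: Luminescent substrate turnover signal | Test system: Human TNAP | Input: TNAP 1/800 final | Dosing: 20 µM single point | Schedule: 30 min, room temperature | Controls: EDTA wells as negative control, DMSO wells as positive control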
CHT inh conf = CHT inhibitors, confirmation, cell-based, membrane potential dye, duplicate; shares compounds with CHT inh; CHT-expressing cells, choline membrane potential dye; LV-to-AA substituted CHT, HEK293 cells; CHT activity remaining % of control (stronger effect = lower value), % at 10 µM; 70% of 2,400 active; AID 493221, 2011;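 active = choline transporter activity left, mean of duplicates at 10 µM, below buffer-only control mean minus 3 SD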;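 note: depolarization triggered by choline at its EC90 following an EC20 pre-addition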
HEK293 CHT ctr = membrane potential effects in parental HEK293, counter-screen for CHT inhibitor project, cell-based, membrane potential dye | shares compounds with CHT inh | choline response; active = decrease or increase beyond buffer ±3SD | membrane potential ratio readout (active if shifted either direction beyond buffer ±3SD; no single direction) at 10 µM | 4% of 2,400 active;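 note: parental cells lack the transporter so any hit is non-specific; ratio is peak minus trough fluorescence over baseline after EC90 choline challenge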
Large screens that a line does not name were inactive (follow-up assays come after a bar, where shown). Hits are enriched below; roughly 1.4% of the tested compounds scored in any of these assays.

CCn1cc(C(=O)NCCCN2CCCC(C)C2)c(=O)c2cc(S(=O)(=O)N3CCc4ccccc4C3)ccc21 (configuration not stated)	CHT inh -16 | CHT inh conf 20% | HEK293 CHT ctr 3.6
Cc1nn(-c2ccccc2)c(N2CCCC2)c1/C=N/Nc1ccc(S(N)(=O)=O)cc1[N+](=O)[O-]	CHT inh -4.97 | CHT inh conf inactive | HEK293 CHT ctr inactive
C=CCN1C(c2cccc(C(F)(F)F)c2)=CS/C1=C(/C#N)c1nnc(N2CCOCC2)n1-c1ccccc1	CHT inh -6 | CHT inh conf inactive | HEK293 CHT ctr inactive
O=S(=O)(c1ccc(N2CCCC2)nc1)N1CCCC1	CHT inh -5.85 | CHT inh conf 43.0% | HEK293 CHT ctr inactive
CCOC(=O)Cc1csc(NS(=O)(=O)c2ccc3c4c(cccc24)C(=O)N3CC)n1	CHT inh -4.98 | CHT inh conf 46.2% | HEK293 CHT ctr inactive
COc1ccc(CCNC(=O)c2cccc(S(=O)(=O)N3CCc4ccccc4C3)c2)cc1	none (no result: CHT inh, TNAP inh hiacc, CHT allo act, TNAP inh noacc, TNAP act hiacc)
OC1CCCN(c2c3c(nc4cc(-c5cccc(F)c5)nn24)CCCC3)C1 (configuration not stated)	CHT inh -5.2 | CHT inh conf inactive | HEK293 CHT ctr inactive
C=CCNc1nc(SC)nc2ccsc12	CHT inh -11 | CHT inh conf 3.0% | HEK293 CHT ctr inactive
COc1cc(CNc2ccc(N3CCCCC3)cc2)ccc1OCC(=O)NC(C)(C)C	CHT inh -9.9 (no result: TNAP inh hiacc, TNAP inh noacc, TNAP act hiacc) | CHT inh conf 47.2% | HEK293 CHT ctr inactive
Cc1ccc(NC(=S)NNC(=O)c2cccc([N+](=O)[O-])c2)cc1Cl	CHT inh -5.7 (no result: TNAP inh hiacc, TNAP inh noacc, TNAP act hiacc) | CHT inh conf 54% | HEK293 CHT ctr inactive
Cc1ccc2nc(-c3ccncc3)cc(-c3ccccc3)c2c1	none
CN(Cc1ccccc1)C(=O)COC(=O)c1cc(NS(=O)(=O)c2cccs2)ccc1O	CHT inh -5.8 | CHT inh conf inactive | HEK293 CHT ctr inactive
C[C@H](NC(=O)c1ccco1)C(=O)Nc1ccc(C#N)cc1	none (no result: TNAP inh hiacc, TNAP inh noacc, TNAP act hiacc)
COc1cccc(NC(=S)NCCN2CCOCC2)c1	none
NC(=O)COC(=O)c1ccc(Cl)c(S(=O)(=O)N2CCN(c3ccc(F)cc3)CC2)c1	CHT inh -7.11 | CHT inh conf 59.4% | HEK293 CHT ctr inactive
CC(C)n1cnc2c(Nc3ccc(C(=O)O)cc3)nc(Cl)nc21	none (no result: TNAP inh hiacc, TNAP inh noacc, TNAP act hiacc)
CCC(=O)N(CCc1ccc(S(N)(=O)=O)cc1)C1CC(=O)N(c2ccc(OC)cc2)C1=O (configuration not stated)	none
O=C(N/N=C/C(Br)=C/c1ccccc1)c1cc(-c2ccco2)[nH]n1	none
O=C(O)c1ccc(NC2=Nc3cccc4cccc2c34)cc1	none (no result: CHT inh, TNAP inh hiacc, CHT allo act, TNAP inh noacc, TNAP act hiacc)
CN1C(=O)NC(c2ccc(Cl)cc2)C2=C1CC(C)(C)CC2=O (configuration not stated)	none (no result: TNAP inh hiacc, TNAP inh noacc, TNAP act hiacc)
CCCCNC(=O)C1(C)CCN1C(=O)c1csnn1 (configuration not stated)	none (no result: CHT inh, TNAP inh hiacc, CHT allo act, TNAP inh noacc, TNAP act hiacc)
CC(=O)C(Sc1nn(C)c(=S)s1)C(=O)Nc1ccccc1 (configuration not stated)	CHT inh -5.4 | CHT inh conf 49% | HEK293 CHT ctr inactive
Clc1ccc2c(N3CCCC3)ccnc2c1	CHT inh -8 | CHT inh conf 26% | HEK293 CHT ctr inactive
O=C1c2ccccc2C(=O)c2c(Nc3ccc(CCO)cc3)ccc(O)c21	CHT inh -7.4 (no result: TNAP inh hiacc, TNAP inh noacc, TNAP act hiacc) | CHT inh conf 67% | HEK293 CHT ctr inactive
